ChEMBL document CHEMBL1255300, “Pharmacodynamics of the antibacterial effect and emergence of resistance to tomopenem, formerly RO4908463/CS-023, in an in vitro pharmacokinetic model of Staphylococcus aureus infection” (Antimicrob Agents Chemother, 2008)
Values after ≈ are worked out from the molar mass of the structure shown. Active and inactive are the calls of the source. No cut-off for these calls is given here.

Experiments:
Staphylococcus aureus [1] = experiment: Antibacterial activity against methicillin-resistant Staphylococcus aureus 33815 by 10% MH broth method; assay type: functional
Summary of the method: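 Broth dilution MIC per CLSI but in 10% Mueller-Hinton broth, using nondoubling dilutions.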

Staphylococcus aureus [2] = experiment: Antibacterial activity against methicillin-resistant Staphylococcus aureus 33827 assessed as viable count at 4 times of MIC after 48 hrs using 10^6 CFU/ml inoculum; assay type: functional, organism-based
Staphylococcus aureus [3] = experiment: Antibacterial activity against methicillin-sensitive Staphylococcus aureus 5956 infected in in vitro pharmacokinetic model assessed as reduction in viable count at 750 mg, iv every 8 hrs measured after 24 hrs using 10^6 CFU/ml inoculum; assay type: functional
Staphylococcus aureus [4] = experiment: Antibacterial activity against methicillin-resistant Staphylococcus aureus 33922 infected in in vitro pharmacokinetic model assessed as time required to 99.9% killing at 1500 mg, iv every 8 hrs using 10^8 CFU/ml inoculum; assay type: functional
Staphylococcus aureus [5] = experiment: Antibacterial activity against methicillin-resistant Staphylococcus aureus 33827 infected in in vitro pharmacokinetic model assessed as reduction in viable count at 1500 mg, iv every 8 hrs measured after 24 hrs using 10^8 CFU/ml inoculum; assay type: functional
Summary of the method: (§1)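 Single-compartment dilutional in vitro PK model, 10% Mueller-Hinton broth, 37°C, stirred, dilution 132 ml/h. […] Inoculum 10^6 CFU/ml (added 45 min pre-dose) or 10^8 CFU/ml (run overnight). Viable counts by spiral plating, beta-lactamase neutralization, detection limit 10^2 CFU/ml. At least triplicate.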

Staphylococcus aureus [6] = experiment: T>MIC for 4-log drop in count in methicillin-resistant Staphylococcus aureus 33827 in in vitro pharmacokinetic model after 24 hrs using 10^6 CFU/ml inoculum; assay type: functional
Staphylococcus aureus [7] = experiment: Antibacterial activity against methicillin-resistant Staphylococcus aureus 33922 infected in in vitro pharmacokinetic model assessed as time required to 99% killing at 1500 mg, iv every 8 hrs using 10^8 CFU/ml inoculum; assay type: functional
Staphylococcus aureus [8] = experiment: T>MIC for 3-log drop in count in methicillin-resistant Staphylococcus aureus 33820 in in vitro pharmacokinetic model after 24 hrs using 10^6 CFU/ml inoculum; assay type: functional
Staphylococcus aureus [9] = experiment: AUBKC (0 to 48 hrs) in methicillin-resistant Staphylococcus aureus 33829 infected in in vitro pharmacokinetic model at 750 mg, iv every 8 hrs using 10^6 CFU/ml inoculum; assay type: functional
Summary of the method: (§2)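 Single-compartment dilutional in vitro PK model at 37°C in 10% Mueller-Hinton broth, stirred, flow 132 ml/h. […] Inoculum 10^6 CFU/ml added 45 min before dosing, or 10^8 CFU/ml run overnight. Viable counts with β-lactamase neutralisation. AUBKC by log-linear trapezoidal rule, at least triplicate.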

Staphylococcus aureus [10] = experiment: Antibacterial activity against methicillin-sensitive Staphylococcus aureus 5956 infected in in vitro pharmacokinetic model assessed as reduction in viable count at 1500 mg, iv every 8 hrs measured after 48 hrs using 10^6 CFU/ml inoculum; assay type: functional
Staphylococcus aureus [11] = experiment: Antibacterial activity against methicillin-resistant Staphylococcus aureus 33827 infected in in vitro pharmacokinetic model assessed as reduction in viable count at 750 mg, iv every 8 hrs measured after 36 hrs using 10^6 CFU/ml inoculum; assay type: functional; summary of the method: as §1
Staphylococcus aureus [12] = experiment: Antibacterial activity against methicillin-resistant Staphylococcus aureus 33921 infected in in vitro pharmacokinetic model assessed as reduction in viable count at 750 mg, iv every 8 hrs measured after 24 hrs using 10^6 CFU/ml inoculum; assay type: functional
Staphylococcus aureus [13] = experiment: Antibacterial activity against methicillin-resistant Staphylococcus aureus 33922 assessed as viable count at 4 times of MIC after 48 hrs using 10^6 CFU/ml inoculum; assay type: functional, organism-based
Staphylococcus aureus [14] = experiment: AUBKC (0 to 48 hrs) in methicillin-sensitive Staphylococcus aureus 5956 infected in in vitro pharmacokinetic model at 750 mg, iv every 8 hrs using 10^6 CFU/ml inoculum; assay type: functional
Staphylococcus aureus [15] = experiment: Antibacterial activity against methicillin-resistant Staphylococcus aureus 33815 by broth dilution method; assay type: functional
Summary of the method: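 Standard CLSI broth dilution MIC.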

Staphylococcus aureus [16] = experiment: Antibacterial activity against methicillin-resistant Staphylococcus aureus 33815 infected in in vitro pharmacokinetic model assessed as reduction in viable count at 1500 mg, iv every 8 hrs measured after 48 hrs using 10^6 CFU/ml inoculum; assay type: functional
Summary of the method: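 Single-compartment dilutional in vitro PK model, 37°C, stirred, in 10% Mueller-Hinton broth. […] Inoculum 10^6 CFU/ml from a 24-h plate culture was added 45 min before dosing. Viable counts by spiral plating on nutrient agar with β-lactamase neutralization. Log change was taken from time 0; detection limit 10^2 CFU/ml; at least triplicate.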

Staphylococcus aureus [17] = experiment: T>MIC for 1-log drop in count in methicillin-resistant Staphylococcus aureus 33815 in in vitro pharmacokinetic model after 24 hrs using 10^6 CFU/ml inoculum; assay type: functional
Staphylococcus aureus [18] = experiment: Antibacterial activity against methicillin-resistant Staphylococcus aureus 33829 infected in in vitro pharmacokinetic model assessed as time required to 99% killing at 1500 mg, iv every 8 hrs using 10^6 CFU/ml inoculum; assay type: functional; summary of the method: as §1
Staphylococcus aureus [19] = experiment: Antibacterial activity against methicillin-resistant Staphylococcus aureus 33921 infected in in vitro pharmacokinetic model assessed as reduction in viable count at 1500 mg, iv every 8 hrs measured after 36 hrs using 10^6 CFU/ml inoculum; assay type: functional; summary of the method: as §1
Staphylococcus aureus [20] = experiment: AUBKC (0 to 24 hrs) in methicillin-resistant Staphylococcus aureus 33815 infected in in vitro pharmacokinetic model at 1500 mg, iv every 8 hrs using 10^8 CFU/ml inoculum; assay type: functional; summary of the method: as §2
Staphylococcus aureus [21] = experiment: T>MIC for static effect in methicillin-resistant Staphylococcus aureus 33820 in in vitro pharmacokinetic model after 24 hrs using 10^6 CFU/ml inoculum; assay type: functional
Staphylococcus aureus [22] = experiment: Antibacterial activity against methicillin-resistant Staphylococcus aureus 33829 in in vitro pharmacokinetic model assessed as viable count at 6 times of MIC; assay type: functional
Summary of the method: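 Preexposure population analysis: time-zero model samples plated on nutrient agar without drug and with drug at multiples of the 10% broth MIC. Growth reported as log CFU/ml, detection limit 2 log10.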

Staphylococcus aureus [23] = experiment: AUBKC (0 to 48 hrs) in methicillin-resistant Staphylococcus aureus 33820 infected in in vitro pharmacokinetic model at 750 mg, iv every 8 hrs using 10^6 CFU/ml inoculum; assay type: functional; summary of the method: as §2
Staphylococcus aureus [24] = experiment: Antibacterial activity against methicillin-resistant Staphylococcus aureus 33921 infected in in vitro pharmacokinetic model assessed as reduction in viable count at 1500 mg, iv every 8 hrs measured after 12 hrs using 10^6 CFU/ml inoculum; assay type: functional; summary of the method: as §1
Staphylococcus aureus [25] = experiment: Antibacterial activity against methicillin-resistant Staphylococcus aureus 33820 in in vitro pharmacokinetic model assessed as viable count at 2 times of MIC; assay type: functional
Summary of the method: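 Population analysis before drug exposure (time 0). Model samples were plated on nutrient agar without drug and with tomopenem at 2×, 4× and 6× MIC (10% MHB MIC), and growth was recorded as log CFU/ml. Detection limit 2 log10.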

Staphylococcus aureus [26] = experiment: Antibacterial activity against methicillin-resistant Staphylococcus aureus 33827 infected in in vitro pharmacokinetic model assessed as reduction in viable count at 750 mg, iv every 8 hrs measured after 12 hrs using 10^8 CFU/ml inoculum; assay type: functional; summary of the method: as §1
Staphylococcus aureus [27] = experiment: Antibacterial activity against methicillin-resistant Staphylococcus aureus 33921 assessed as viable count at 4 times of MIC after 48 hrs using 10^6 CFU/ml inoculum; assay type: functional, organism-based

C[C@@H](O)[C@H]1C(=O)N2C(C(=O)O)=C(S[C@H]3C[C@@H](C(=O)N4CC[C@H](NC(=O)CNC(=N)N)C4)N(C)C3)[C@H](C)[C@H]12 [TOMOPENEM]
MIC (Staphylococcus aureus [1]): 6 µg/mL (≈ 11.2 µM) | Activity (Staphylococcus aureus [2]): inactive | log10CFU/ml (Staphylococcus aureus [3]): 4.3 | Time (Staphylococcus aureus [4]): 24 h | log10CFU/ml (Staphylococcus aureus [5]): 5.8 | fT>MIC (Staphylococcus aureus [6]): 61% | Time (Staphylococcus aureus [7]): 16 h | fT>MIC (Staphylococcus aureus [8]): 20.4% | AUBC (Staphylococcus aureus [9]): 25 log10CFU/ml.hr | log10CFU/ml (Staphylococcus aureus [10]): 4.4 | log10CFU/ml (Staphylococcus aureus [11]): 3.7 | log10CFU/ml (Staphylococcus aureus [12]): 4 | Activity (Staphylococcus aureus [13]): inactive | AUBC (Staphylococcus aureus [14]): 27.6 log10CFU/ml.hr | MIC (Staphylococcus aureus [15]): 16 µg/mL (≈ 29.8 µM) | log10CFU/ml (Staphylococcus aureus [16]): 4.2 | fT>MIC (Staphylococcus aureus [17]): 8.6% | Time (Staphylococcus aureus [18]): 7 h | log10CFU/ml (Staphylococcus aureus [19]): 4.2 | AUBC (Staphylococcus aureus [20]): 103.5 log10CFU/ml.hr | fT>MIC (Staphylococcus aureus [21]): 5.9% | log10CFU/ml (Staphylococcus aureus [22]): 2.7 | AUBC (Staphylococcus aureus [23]): 28.6 log10CFU/ml.hr | log10CFU/ml (Staphylococcus aureus [24]): 3 | log10CFU/ml (Staphylococcus aureus [25]): 2.3 | log10CFU/ml (Staphylococcus aureus [26]): 3.8 | Activity (Staphylococcus aureus [27]): Active
